According to ChEMBL document CHEMBL1155640, “Guaiane dimers and germacranolide from Artemisia caruifolia” (J Nat Prod, 2000):
Active and inactive are the calls of the source. The rule behind the calls is not given here.

Key:
[1] = molecular target: Protease (Human immunodeficiency virus 1) (UniProt Q9YQ12); assay: Inhibition of HIV1 protease at 100 ug/mL
In short: (§1)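 Commercial HIV protease assay kit, with inhibition calculated by a previously reported method. Compounds were screened at 100 µg/mL. IC50 was taken from concentration-dependent inhibition. Acetyl pepstatin served as positive control.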

Protease = Protease (Human immunodeficiency virus 1, UniProt Q9YQ12); assay: Inhibition of HIV1 protease; in short: as §1
Sequence of Protease (Q9YQ12 whole entry): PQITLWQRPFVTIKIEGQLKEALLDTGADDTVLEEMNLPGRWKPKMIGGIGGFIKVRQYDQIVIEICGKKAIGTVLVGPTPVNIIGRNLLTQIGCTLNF

[2] = tested on: Human immunodeficiency virus 1; assay: Antiviral activity against HIV1 in human MT4 cells assessed as inhibition of viral-induced cytopathic effect at 500 ug/mL; type: functional, organism-based
[3] = tested on: Human immunodeficiency virus 1; assay: Antiviral activity against HIV1 in human MT4 cells assessed as inhibition of viral-induced cytopathic effect at 250 ug/mL; type: functional, organism-based

Sequence of Protease (Human immunodeficiency virus 1) (Q9YQ12 as listed by the source): as the sequence (Q9YQ12 whole entry) above

C[C@@H]1C(=O)O[C@@H]2C3=C([C@H]4C(=O)[C@]3(C)[C@@H]3[C@H](O)C5=C([C@H]6OC(=O)[C@@H](C)[C@@H]6CC[C@]5(C)O)[C@@]43C)[C@@](C)(O)CC[C@@H]12
inhibition [1]: 22%

CC1=C2[C@H]3OC(=O)[C@@H](C)[C@@H]3CC[C@](C)(O)[C@@H]2[C@H]2[C@H]3C(=O)[C@H](C)[C@]4([C@@H]3[C@@](C)(O)CC[C@H]3[C@H](C)C(=O)O[C@@H]34)[C@@H]12 [CARUIFOLIN B]
inhibition [1]: 22%
IC50 (Protease): 293 µM
Activity [2]: Active

CC1=C2[C@H]3OC(=O)[C@@H](C)[C@@H]3CC[C@](C)(O)[C@@H]2[C@H]2[C@@H]3[C@@H]4[C@]5([C@H]6OC(=O)[C@@H](C)[C@@H]6CC[C@]4(C)O[C@@]5(C)[C@H]3O)[C@@H]12
inhibition [1]: 22%

C/C1=C/[C@H]2OC(=O)[C@H](C)[C@H]2CC[C@]2(C)O[C@H]1C[C@H]2O
inhibition [1]: 22%

CC1=C[C@H]2[C@H]3[C@H](C(C)=C4[C@H]5OC(=O)[C@@H](C)[C@@H]5CC[C@](C)(O)[C@@H]43)[C@@]13[C@@H]2[C@@](C)(O)CC[C@H]1[C@H](C)C(=O)O[C@@H]13
inhibition [1]: 22%
Activity [3]: Active

CC1=C2[C@H]3OC(=O)[C@H](C)[C@@H]3CC[C@@](C)(O)[C@@H]2[C@H]2[C@H]3C[C@]4(C)O[C@@]5(C)CC[C@H]6[C@H](C)C(=O)O[C@@H]6[C@@]4([C@@H]35)[C@@H]12
inhibition [1]: 22%

C=C1[C@@H](O)[C@@H]2[C@H]3[C@H](C(C)=C4[C@H]5OC(=O)[C@@H](C)[C@@H]5CC[C@](C)(O)[C@@H]43)[C@@]13[C@@H]2[C@@](C)(O)CC[C@H]1[C@H](C)C(=O)O[C@@H]13
inhibition [1]: 22%

CC1=C2[C@H]3OC(=O)[C@@H](C)[C@@H]3CC[C@](C)(O)[C@@H]2[C@H]2[C@H]3C[C@]4(C)O[C@@]5(C)CC[C@H]6[C@H](C)C(=O)O[C@@H]6[C@@]4([C@@H]35)[C@@H]12
inhibition [1]: 22%
